# Assay results reported in ChEMBL document CHEMBL4689842, “EUbOPEN Chemogenomics Library wave 1” (2021).
# Values joined by “and” are separate entries in the source; they are usually repeats but may differ in a detail not shown here. Equal values may be shown once.
# Test system: U2OS
# Experiment: Multiplex assay against U2OS
# Assay type: toxicity, cell-based
# Settings: human, 10 µM, compound concentration 10 uM
# Procedure, shortened: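 Compound was added to live cells that had been stained at seeding with Hoechst33342, BioTracker Green Microtubule Cytoskeleton Dye, MitoTracker Red and Annexin V Alexa Fluor 680, and imaging followed on a CQ1 microscope at 37°C and 5% CO2. CellPathfinder machine-learning gating divided cells into Hoechst high-intensity objects or normal cells, normal cells into healthy, pyknosed or fragmented nuclei, and pyknosed cells into mitotic or apoptotic. Tubulin, mitochondrial-mass and membrane-permeability phenotypes are per cents of healthy-nucleus cells.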
compound,measurement,setting,value
Cc1sc2c(c1C)C(c1ccc(Cl)cc1)=N[C@@H](CC(=O)OC(C)(C)C)c1nnc(C)n1-2,Population Apoptotic (%),"12 h, replicate 1",41% and 34%
same,Population Fragmented Nuclei (%),"12 h, replicate 1",12%
same,Population Healthy Nuclei (%),"12 h, replicate 1",67% and 58%
same,Population Hoechst High Intensity Objects (%),"12 h, replicate 1",5% and 6%
same,Population Membrane Permeable-Phenotype (%),"12 h, replicate 1",21% and 12%
same,Population Mitochondria Different-Phenotype (%),"12 h, replicate 1",17% and 22%
same,Population Mitotic Cells (%),"12 h, replicate 1",58% and 65%
same,Population Normal (%),"12 h, replicate 1",94% and 93%
same,Population Pyknosed Nuclei (%),"12 h, replicate 1",19% and 20%
same,Population Tubulin-Different-Phenotype (%),"12 h, replicate 1",17% and 24%
same,Total Cell Count,"12 h, replicate 1",1986
same,Population Apoptotic (%),"12 h, replicate 2",28% and 14%
same,Population Fragmented Nuclei (%),"12 h, replicate 2",29% and 21%
same,Population Healthy Nuclei (%),"12 h, replicate 2",55% and 62%
same,Population Hoechst High Intensity Objects (%),"12 h, replicate 2",13% and 12%
same,Population Membrane Permeable-Phenotype (%),"12 h, replicate 2",14%
same,Population Mitochondria Different-Phenotype (%),"12 h, replicate 2",28% and 33%
same,Population Mitotic Cells (%),"12 h, replicate 2",71% and 85%
same,Population Normal (%),"12 h, replicate 2",86% and 87%
same,Population Pyknosed Nuclei (%),"12 h, replicate 2",15% and 16%
same,Population Tubulin-Different-Phenotype (%),"12 h, replicate 2",36% and 27%
same,Population Apoptotic (%),"24 h, replicate 1",88%
same,Population Fragmented Nuclei (%),"24 h, replicate 1",16% and 20%
same,Population Healthy Nuclei (%),"24 h, replicate 1",58%
same,Population Hoechst High Intensity Objects (%),"24 h, replicate 1",5% and 6%
same,Population Membrane Permeable-Phenotype (%),"24 h, replicate 1",27% and 23%
same,Population Mitochondria Different-Phenotype (%),"24 h, replicate 1",19% and 29%
same,Population Mitotic Cells (%),"24 h, replicate 1",12%
same,Population Normal (%),"24 h, replicate 1",94% and 93%
same,Population Pyknosed Nuclei (%),"24 h, replicate 1",24% and 20%
same,Population Tubulin-Different-Phenotype (%),"24 h, replicate 1",30% and 40%
same,Population Apoptotic (%),"24 h, replicate 2",76% and 64%
same,Population Fragmented Nuclei (%),"24 h, replicate 2",30% and 25%
same,Population Healthy Nuclei (%),"24 h, replicate 2",53% and 52%
same,Population Hoechst High Intensity Objects (%),"24 h, replicate 2",11% and 12%
same,Population Membrane Permeable-Phenotype (%),"24 h, replicate 2",20% and 18%
same,Population Mitochondria Different-Phenotype (%),"24 h, replicate 2",30% and 23%
same,Population Mitotic Cells (%),"24 h, replicate 2",23% and 35%
same,Population Normal (%),"24 h, replicate 2",88%
same,Population Pyknosed Nuclei (%),"24 h, replicate 2",15% and 22%
same,Population Tubulin-Different-Phenotype (%),"24 h, replicate 2",52% and 34%
CCn1c(=O)c(-c2ccc(Cl)cc2Cl)cc2cnc(Nc3ccc(N4CCNCC4)c(F)c3)nc21,Population Apoptotic (%),"12 h, replicate 1",97% and 89% and 38%
same,Population Normal (%),"12 h, replicate 1",31% and 45% and 92%
same,Total Cell Count,"12 h, replicate 1",204 and 465 and 202
same,Population Apoptotic (%),"12 h, replicate 2",100% and 88% and 46%
same,Population Fragmented Nuclei (%),"12 h, replicate 2",44% and 21% and 19%
same,Population Membrane Permeable-Phenotype (%),"12 h, replicate 2",71% and 78%
same,Population Normal (%),"12 h, replicate 2",50% and 40% and 80%
same,Total Cell Count,"12 h, replicate 2",206 and 130 and 83
same,Population Apoptotic (%),"24 h, replicate 1",87% and 91% and 60%
same,Population Fragmented Nuclei (%),"24 h, replicate 1",22% and 8%
same,Population Normal (%),"24 h, replicate 1",40% and 34% and 89%
same,Population Pyknosed Nuclei (%),"24 h, replicate 1",50% and 40% and 25%
same,Total Cell Count,"24 h, replicate 1",436 and 206 and 232
same,Population Apoptotic (%),"24 h, replicate 2",100% and 53%
same,Population Fragmented Nuclei (%),"24 h, replicate 2",41% and 39%
same,Population Healthy Nuclei (%),"24 h, replicate 2",31% and 45% and 50%
same,Population Pyknosed Nuclei (%),"24 h, replicate 2",26% and 15% and 27%
same,Population Tubulin-Different-Phenotype (%),"24 h, replicate 2",84% and 86% and 29%
same,Total Cell Count,"24 h, replicate 2",225 and 118 and 97
same,Population Apoptotic (%),"48 h, replicate 1",90%
same,Population Fragmented Nuclei (%),"48 h, replicate 1",48%
same,Population Healthy Nuclei (%),"48 h, replicate 1",10%
same,Population Hoechst High Intensity Objects (%),"48 h, replicate 1",59%
same,Population Membrane Permeable-Phenotype (%),"48 h, replicate 1",75%
same,Population Mitochondria Different-Phenotype (%),"48 h, replicate 1",62%
same,Population Mitotic Cells (%),"48 h, replicate 1",9%
same,Population Normal (%),"48 h, replicate 1",40%
same,Population Pyknosed Nuclei (%),"48 h, replicate 1",41%
same,Population Tubulin-Different-Phenotype (%),"48 h, replicate 1",75%
same,Total Cell Count,"48 h, replicate 1",620
same,Population Apoptotic (%),"48 h, replicate 2",100%
same,Population Fragmented Nuclei (%),"48 h, replicate 2",43%
same,Population Healthy Nuclei (%),"48 h, replicate 2",26%
same,Population Hoechst High Intensity Objects (%),"48 h, replicate 2",56%
same,Population Membrane Permeable-Phenotype (%),"48 h, replicate 2",100%
same,Population Mitochondria Different-Phenotype (%),"48 h, replicate 2",91%
same,Population Mitotic Cells (%),"48 h, replicate 2",0%
same,Population Normal (%),"48 h, replicate 2",43%
same,Population Pyknosed Nuclei (%),"48 h, replicate 2",30%
same,Population Tubulin-Different-Phenotype (%),"48 h, replicate 2",91%
same,Total Cell Count,"48 h, replicate 2",227
Cn1cncc1[C@@](O)(COc1ccc(C#N)cc1-c1ccc(OC(F)(F)F)cc1)c1ccc(C#N)cc1 [A-108],Population Apoptotic (%),"12 h, replicate 1",38% and 53%
same,Population Healthy Nuclei (%),"12 h, replicate 1",70% and 84%
same,Population Hoechst High Intensity Objects (%),"12 h, replicate 1",3%
same,Population Membrane Permeable-Phenotype (%),"12 h, replicate 1",31% and 17%
same,Population Mitochondria Different-Phenotype (%),"12 h, replicate 1",42% and 25%
same,Population Mitotic Cells (%),"12 h, replicate 1",61% and 46%
same,Population Normal (%),"12 h, replicate 1",96%
same,Population Pyknosed Nuclei (%),"12 h, replicate 1",17% and 11%
same,Total Cell Count,"12 h, replicate 1",188 and 136
same,Population Apoptotic (%),"12 h, replicate 2",43% and 50%
same,Population Healthy Nuclei (%),"12 h, replicate 2",60% and 90%
same,Population Hoechst High Intensity Objects (%),"12 h, replicate 2",19% and 8%
same,Population Mitochondria Different-Phenotype (%),"12 h, replicate 2",63% and 21%
same,Population Mitotic Cells (%),"12 h, replicate 2",56% and 50%
same,Population Normal (%),"12 h, replicate 2",80% and 91%
same,Total Cell Count,"12 h, replicate 2",101 and 164
same,Population Fragmented Nuclei (%),"24 h, replicate 1",8% and 3%
same,Population Healthy Nuclei (%),"24 h, replicate 1",74% and 86%
same,Population Hoechst High Intensity Objects (%),"24 h, replicate 1",2% and 4%
same,Population Membrane Permeable-Phenotype (%),"24 h, replicate 1",29% and 11%
same,Population Mitochondria Different-Phenotype (%),"24 h, replicate 1",37% and 20%
same,Population Mitotic Cells (%),"24 h, replicate 1",28% and 77%
same,Population Normal (%),"24 h, replicate 1",97% and 95%
same,Population Pyknosed Nuclei (%),"24 h, replicate 1",17% and 10%
same,Total Cell Count,"24 h, replicate 1",190 and 184
same,Population Apoptotic (%),"24 h, replicate 2",80% and 45%
same,Population Fragmented Nuclei (%),"24 h, replicate 2",18%
same,Population Healthy Nuclei (%),"24 h, replicate 2",55% and 85%
same,Population Hoechst High Intensity Objects (%),"24 h, replicate 2",7%
same,Population Mitochondria Different-Phenotype (%),"24 h, replicate 2",75% and 28%
same,Population Mitotic Cells (%),"24 h, replicate 2",19% and 54%
same,Population Normal (%),"24 h, replicate 2",92%
same,Population Tubulin-Different-Phenotype (%),"24 h, replicate 2",73% and 25%
same,Total Cell Count,"24 h, replicate 2",88 and 199
